Reference: ChEMBL document CHEMBL3588757, “Structure-based design, synthesis and biological testing of piperazine-linked bis-epipodophyllotoxin etoposide analogs” (Bioorg Med Chem, 2015)

Columns and labels:
IGROV-1 = assay: Cytotoxicity against human IGROV1 cells assessed as cell growth at 50 uM by SRB assay; format: functional; details: read-out: Activity
SN12C = assay: Cytotoxicity against human SN12C cells assessed as cell growth at 0.005 uM by SRB assay; format: functional; details: read-out: Activity
SR = assay: Cytotoxicity against human SR cells assessed as cell growth at 50 uM by SRB assay; format: functional; details: read-out: Activity
SW-620 = assay: Cytotoxicity against human SW620 cells assessed as cell growth at 50 uM by SRB assay; format: functional; details: read-out: Activity
A498 [1] = assay: Cytotoxicity against human A498 cells assessed as cell growth at 5 uM by SRB assay; format: functional; details: read-out: Activity
TK-10 [2] = assay: Cytotoxicity against human TK10 cells assessed as cell growth at 5 uM by SRB assay; format: functional; details: read-out: Activity
HOP-62 = assay: Cytotoxicity against human HOP62 cells assessed as cell growth at 0.005 uM by SRB assay; format: functional; details: read-out: Activity
Procedure, shortened: (§1)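 Measured in the NCI-60 human tumour cell line panel using five-dose testing. Growth was recorded at each dose for each cell line, and a GI50 was derived for each line.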

M14 = assay: Cytotoxicity against human M14 cells assessed as cell growth at 5 uM by SRB assay; format: functional; details: read-out: Activity
TK-10 [3] = assay: Cytotoxicity against human TK10 cells assessed as cell growth at 0.005 uM by SRB assay; format: functional; details: read-out: Activity
HL-60(TB) [4] = assay: Cytotoxicity against human HL-60(TB) cells assessed as cell growth at 0.005 uM by SRB assay; format: functional; details: read-out: Activity; procedure, shortened: as §1
MCF7 [5] = assay: Cytotoxicity against human MCF7 cells by SRB assay; format: functional
Procedure, shortened: (§2)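 NCI-60 panel screen; 5-dose testing giving GI50 per cell line, plus a single 10 µM one-dose test. Method details not given beyond the NCI screen.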

KM12 [6] = assay: Cytotoxicity against human KM12 cells assessed as cell growth at 50 uM by SRB assay; format: functional; details: read-out: Activity
MCF7 [7] = assay: Cytotoxicity against human MCF7 cells assessed as cell growth at 0.005 uM by SRB assay; format: functional; details: read-out: Activity
KM12 [8] = assay: Cytotoxicity against human KM12 cells assessed as cell growth at 5 uM by SRB assay; format: functional; details: read-out: Activity
MDA-MB-231 = assay: Cytotoxicity against human MDA-MB-231/ATCC cells assessed as cell growth at 50 uM by SRB assay; format: functional; details: read-out: Activity
A498 [9] = assay: Cytotoxicity against human A498 cells assessed as cell growth at 0.05 uM by SRB assay; format: functional; details: read-out: Activity
A498 [10] = assay: Cytotoxicity against human A498 cells assessed as cell growth at 50 uM by SRB assay; format: functional; details: read-out: Activity
ACHN = assay: Cytotoxicity against human ACHN cells assessed as cell growth at 0.5 uM by SRB assay; format: functional; details: read-out: Activity
NCI-H322M = assay: Cytotoxicity against human NCI-H322M cells assessed as cell growth at 0.05 uM by SRB assay; format: functional; details: read-out: Activity
UACC-257 = assay: Cytotoxicity against human UACC257 cells assessed as cell growth at 5 uM by SRB assay; format: functional; details: read-out: Activity
OVCAR-5 = assay: Cytotoxicity against human OVCAR5 cells by SRB assay; format: functional; procedure, shortened: as §2
CCRF-CEM [11] = assay: Cytotoxicity against human CCRF-CEM cells assessed as cell growth at 0.5 uM by SRB assay; format: functional; details: read-out: Activity
NCI-H23 = assay: Cytotoxicity against human NCI-H23 cells assessed as cell growth at 5 uM by SRB assay; format: functional; details: read-out: Activity
HL-60(TB) [12] = assay: Cytotoxicity against human HL-60(TB) cells by SRB assay; format: functional; procedure, shortened: as §1
U-251 = assay: Cytotoxicity against human U251 cells assessed as cell growth at 5 uM by SRB assay; format: functional; details: read-out: Activity
[13] = Cytotoxicity against human Hs578T cells assessed as cell growth at 0.005 uM by SRB assay; format: functional; details: Hs-578T, read-out: Activity; procedure, shortened: as §1
A498 [14] = assay: Cytotoxicity against human A498 cells by SRB assay; format: functional
SNB-19 [15] = assay: Cytotoxicity against human SNB19 cells assessed as cell growth at 0.5 uM by SRB assay; format: functional; details: read-out: Activity
SNB-19 [16] = assay: Cytotoxicity against human SNB19 cells assessed as cell growth at 50 uM by SRB assay; format: functional; details: read-out: Activity
A549 = assay: Cytotoxicity against human A549/ATCC cells assessed as cell growth at 0.5 uM by SRB assay; format: functional; details: read-out: Activity
OVCAR-4 = assay: Cytotoxicity against human OVCAR4 cells assessed as cell growth at 0.005 uM by SRB assay; format: functional; details: read-out: Activity
MCF7 [17] = assay: Cytotoxicity against human MCF7 cells assessed as cell growth at 0.5 uM by SRB assay; format: functional; details: read-out: Activity
BT-549 = assay: Cytotoxicity against human BT549 cells assessed as cell growth at 0.05 uM by SRB assay; format: functional; details: read-out: Activity
MDA-MB-435 [18] = assay: Cytotoxicity against human MDA-MB-435 cells assessed as cell growth at 5 uM by SRB assay; format: functional; details: read-out: Activity
MDA-MB-435 [19] = assay: Cytotoxicity against human MDA-MB-435 cells assessed as cell growth at 0.5 uM by SRB assay; format: functional; details: read-out: Activity
KM12 [20] = assay: Cytotoxicity against human KM12 cells by SRB assay; format: functional; procedure, shortened: as §2
CCRF-CEM [21] = assay: Cytotoxicity against human CCRF-CEM cells assessed as cell growth at 0.05 uM by SRB assay; format: functional; details: read-out: Activity
K562 = assay: Cytotoxicity against human K562 cells assessed as cell growth inhibition after 72 hrs by MTS assay; format: functional, cell-based; details: K562, 72 h
MDA-MB-468 [22] = assay: Cytotoxicity against human MDA-MB-468 cells assessed as cell growth at 0.5 uM by SRB assay; format: functional; details: read-out: Activity
MDA-MB-468 [23] = assay: Cytotoxicity against human MDA-MB-468 cells assessed as cell growth at 50 uM by SRB assay; format: functional; details: read-out: Activity
NCI-H460 = assay: Cytotoxicity against human NCI-H460 cells assessed as cell growth at 50 uM by SRB assay; format: functional; details: read-out: Activity
SK-OV-3 = assay: Cytotoxicity against human SKOV3 cells assessed as cell growth at 5 uM by SRB assay; format: functional; details: read-out: Activity
SK-MEL-5 = assay: Cytotoxicity against human SK-MEL-5 cells by SRB assay; format: functional; procedure, shortened: as §2
[24] = read-out: LC50 (the source's name)
[25] = read-out: pLC50 (the source's name) (converted)

`COc1cc([C@@H]2c3cc4c(cc3[C@@H](NC(=O)CN3CCN(CCCCCCN5CCN(CC(=O)N[C@@H]6c7cc8c(cc7[C@@H](c7cc(OC)c(O)c(OC)c7)[C@H]7C(=O)OC[C@@H]76)OCO8)CC5)CC3)[C@H]3COC(=O)[C@H]23)OCO4)cc(OC)c1O` gave a growth at 50 µM (IGROV-1) of 47%, a growth at 0.005 µM (SN12C) of 96% and a growth at 50 µM (SR) of 1%. It also gave a growth at 50 µM (SW-620) of 4%, a growth at 5 µM (A498 [1]) of 54% and a growth at 5 µM (TK-10 [2]) of 85%. It also gave a growth at 0.005 µM (HOP-62) of 95%, a growth at 5 µM (M14) of 35% and a growth at 0.005 µM (TK-10 [3]) of 101%. The growth at 0.005 µM (HL-60(TB) [4]) was 120%, the GI50 (MCF7 [5]; read-out: GI50) was 0.195 µM and the CC50 (MCF7 [5]; [24]) was greater than 50 µM. For the same compound, the TGI (MCF7 [5]; read-out: TGI) was greater than 50 µM, the GI50 (MCF7 [5]; read-out: pGI50 (converted)) was 0.195 µM and the CC50 (MCF7 [5]; [25]) was greater than 50.1 µM. For the same compound, the TGI (MCF7 [5]; read-out: pTGI (converted)) was greater than 50.1 µM, the growth at 50 µM (KM12 [6]) was 10% and the growth at 0.005 µM (MCF7 [7]) was 80%. It also gave a growth at 5 µM (KM12 [8]) of 46%, a growth at 50 µM (MDA-MB-231) of 13% and a growth at 0.05 µM (A498 [9]) of 96%. It also gave a growth at 50 µM (A498 [10]) of -10%, a growth at 0.5 µM (ACHN) of 95% and a growth at 0.05 µM (NCI-H322M) of 105%. For the same compound, the growth at 5 µM (UACC-257) was 62%, the GI50 (OVCAR-5; read-out: GI50) was 7.24 µM and the CC50 (OVCAR-5; [24]) was greater than 50 µM. For the same compound, the TGI (OVCAR-5; read-out: TGI) was greater than 50 µM, the GI50 (OVCAR-5; read-out: pGI50 (converted)) was 7.24 µM and the CC50 (OVCAR-5; [25]) was greater than 50.1 µM. For the same compound, the TGI (OVCAR-5; read-out: pTGI (converted)) was greater than 50.1 µM, the growth at 0.5 µM (CCRF-CEM [11]) was 31% and the growth at 5 µM (NCI-H23) was 44%. For the same compound, the GI50 (HL-60(TB) [12]; read-out: GI50) was 0.772 µM, the CC50 (HL-60(TB) [12]; [24]) was greater than 50 µM and the TGI (HL-60(TB) [12]; read-out: TGI) was 33.8 µM. It also gave a GI50 (HL-60(TB) [12]; read-out: pGI50 (converted)) of 0.776 µM, a CC50 (HL-60(TB) [12]; [25]) greater than 50.1 µM and a TGI (HL-60(TB) [12]; read-out: pTGI (converted)) of 33.9 µM. For the same compound, the growth at 5 µM (U-251) was 23%, the growth at 0.005 µM [13] was 95% and the GI50 (A498 [14]; read-out: GI50) was 5.74 µM. The CC50 (A498 [14]; [24]) was greater than 50 µM, the TGI (A498 [14]; read-out: TGI) was 35.2 µM and the GI50 (A498 [14]; read-out: pGI50 (converted)) was 5.75 µM. It also gave a CC50 (A498 [14]; [25]) greater than 50.1 µM, a TGI (A498 [14]; read-out: pTGI (converted)) of 35.5 µM and a growth at 0.5 µM (SNB-19 [15]) of 66%. It also gave a growth at 50 µM (SNB-19 [16]) of 11%, a growth at 0.5 µM (A549) of 56% and a growth at 0.005 µM (OVCAR-4) of 85%. For the same compound, the growth at 0.5 µM (MCF7 [17]) was 31%, the growth at 0.05 µM (BT-549) was 87% and the growth at 5 µM (MDA-MB-435 [18]) was 57%. The growth at 0.5 µM (MDA-MB-435 [19]) was 84%, the GI50 (KM12 [20]; read-out: GI50) was 3.79 µM and the CC50 (KM12 [20]; [24]) was greater than 50 µM. For the same compound, the TGI (KM12 [20]; read-out: TGI) was greater than 50 µM, the GI50 (KM12 [20]; read-out: pGI50 (converted)) was 3.8 µM and the CC50 (KM12 [20]; [25]) was greater than 50.1 µM. The TGI (KM12 [20]; read-out: pTGI (converted)) was greater than 50.1 µM, the growth at 0.05 µM (CCRF-CEM [21]) was 95% and the IC50 (K562) was 0.041 µM. The growth at 0.5 µM (MDA-MB-468 [22]) was 83%, the growth at 50 µM (MDA-MB-468 [23]) was -33% and the growth at 50 µM (NCI-H460) was -28%. The growth at 5 µM (SK-OV-3) was 44%, the GI50 (SK-MEL-5; read-out: GI50) was 6.93 µM and the CC50 (SK-MEL-5; [24]) was greater than 50 µM. For the same compound, the TGI (SK-MEL-5; read-out: TGI) was greater than 50 µM, the GI50 (SK-MEL-5; read-out: pGI50 (converted)) was 6.92 µM and the CC50 (SK-MEL-5; [25]) was greater than 50.1 µM. The TGI (SK-MEL-5; read-out: pTGI (converted)) was greater than 50.1 µM.
